Key:
Assay type in all cases: functional, cell-based; call rule not given here
P2Y purinoceptor 1 [1] = target: P2Y purinoceptor 1 (Rattus norvegicus, UniProt P49651); assay: Activity against rat P2Y1-GFP transfected in HEK293 cells by intracellular calcium increase
How it was run: (§1)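 HEK 293 cells stably expressing rat P2Y1-GFP or P2Y2-GFP (C-terminal GFP), transfected with DOTAP and selected with 1 mg/mL G418. Grown in DMEM/Ham's F12 with 10% FCS on PLL coverslips and measured after 3 days. Loaded with 2 µM Fura-2/AM for 30 min, then superfused with NaHBS at 37 °C with agonist for 1 min. Single-cell 340/380 nm ratio; mean ± SD, ≥50 cells.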

P2Y purinoceptor 2 = P2Y purinoceptor 2 (Rattus norvegicus, UniProt P41232); assay: Activity against rat P2Y2-GFP transfected in HEK293 cells by intracellular calcium increase; how it was run: as §1
P2Y purinoceptor 1 [2] = target: P2Y purinoceptor 1 (Homo sapiens, UniProt P47900); assay: Activity against human P2Y1-GFP expressed in 1321N1 cells by intracellular calcium increase
How it was run: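 hP2Y1-GFP (C-terminal tag) stably transfected into 1321N1 cells, which lack endogenous P2Y receptors; selected with 1 mg/mL G418. Cells grown in DMEM with 5% FCS under 10% CO2 at 37 °C on PLL-coated coverslips. Loaded with 2 µM Fura-2/AM for 30 min in NaHBS pH 7.4, then superfused at 37 °C with agonist for 1 min. Read-out is single-cell 340/380 nm fluorescence ratio; mean ± SD from ≥50 cells.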

Chain of P2Y purinoceptor 1 (Rattus norvegicus, UniProt P49651) (P49651 whole entry, the tested form may be a part): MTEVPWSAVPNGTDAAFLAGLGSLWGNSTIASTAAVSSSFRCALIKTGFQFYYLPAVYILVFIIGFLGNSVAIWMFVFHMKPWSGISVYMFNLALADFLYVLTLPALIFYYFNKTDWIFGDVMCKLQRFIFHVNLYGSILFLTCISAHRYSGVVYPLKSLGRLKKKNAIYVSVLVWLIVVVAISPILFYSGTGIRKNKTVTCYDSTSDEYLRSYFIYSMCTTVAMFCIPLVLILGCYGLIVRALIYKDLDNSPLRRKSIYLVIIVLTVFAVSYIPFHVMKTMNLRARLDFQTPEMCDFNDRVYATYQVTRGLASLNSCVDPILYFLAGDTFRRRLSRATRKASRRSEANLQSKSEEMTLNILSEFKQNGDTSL
Chain of P2Y purinoceptor 2 (P41232 whole entry): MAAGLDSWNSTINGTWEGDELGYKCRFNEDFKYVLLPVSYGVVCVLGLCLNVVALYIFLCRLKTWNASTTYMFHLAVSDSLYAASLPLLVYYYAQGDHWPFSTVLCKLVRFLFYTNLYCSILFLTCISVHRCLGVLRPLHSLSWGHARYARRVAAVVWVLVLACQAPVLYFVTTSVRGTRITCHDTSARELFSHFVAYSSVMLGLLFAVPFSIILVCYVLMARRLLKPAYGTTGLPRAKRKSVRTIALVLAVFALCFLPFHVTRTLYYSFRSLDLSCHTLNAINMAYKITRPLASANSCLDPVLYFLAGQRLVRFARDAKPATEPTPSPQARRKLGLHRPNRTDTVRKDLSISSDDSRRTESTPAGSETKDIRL
Chain of P2Y purinoceptor 1 (Homo sapiens, UniProt P47900) (P47900 whole entry, the tested form may be a part): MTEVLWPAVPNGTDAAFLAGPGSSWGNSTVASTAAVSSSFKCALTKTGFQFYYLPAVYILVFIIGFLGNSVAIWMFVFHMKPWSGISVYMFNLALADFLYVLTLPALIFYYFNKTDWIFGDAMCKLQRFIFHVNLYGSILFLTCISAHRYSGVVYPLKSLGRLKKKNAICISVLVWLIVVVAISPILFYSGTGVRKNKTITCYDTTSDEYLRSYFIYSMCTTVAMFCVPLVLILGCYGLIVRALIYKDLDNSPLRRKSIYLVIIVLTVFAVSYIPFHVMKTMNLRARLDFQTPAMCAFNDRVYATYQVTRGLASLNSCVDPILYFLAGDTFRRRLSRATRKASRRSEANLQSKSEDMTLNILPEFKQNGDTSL

SMILES	EC50 (P2Y purinoceptor 1 [1])	also measured
Nc1ncnc2c1ncn2[C@@H]1O[C@H](COP(=O)(O)OP(=O)(O)OP(=O)(O)OC[C@H]2O[C@@H](n3cnc4c(N)ncnc43)[C@H](O)[C@@H]2O)[C@@H](O)[C@H]1O	60 nM	
Nc1ncnc2c1ncn2[C@@H]1O[C@H](COP(=O)(O)OP(=O)(O)OP(=O)(O)OP(=O)(O)OP(=O)(O)OC[C@H]2O[C@@H](n3cnc4c(N)ncnc43)[C@H](O)[C@@H]2O)[C@@H](O)[C@H]1O	≥ 5000 nM	
BP(=O)(OP(=O)(O)OC[C@H]1O[C@@H](n2ccc(=O)[nH]c2=O)[C@H](O)[C@@H]1O)OP(=O)(O)OC[C@H]1O[C@@H](n2ccc(=O)[nH]c2=O)[C@H](O)[C@@H]1O.CCCCN(CCCC)CCCC.CCCCN(CCCC)CCCC.CCCCN(CCCC)CCCC		EC50 (P2Y purinoceptor 2; hek293): Not Active; EC50 (P2Y purinoceptor 1 [2]): 800 nM
BP(=O)(OP(=O)(O)OP(=O)(O)OC[C@H]1O[C@@H](n2ccc(=O)[nH]c2=O)[C@H](O)[C@@H]1O)OP(=O)(O)OP(=O)(O)OC[C@H]1O[C@@H](n2ccc(=O)[nH]c2=O)[C@H](O)[C@@H]1O.CCCCN(CCCC)CCCC.CCCCN(CCCC)CCCC.CCCCN(CCCC)CCCC.CCCCN(CCCC)CCCC.CCCCN(CCCC)CCCC		EC50 (P2Y purinoceptor 2; read-out: EC50): > 7000 nM; EC50 (P2Y purinoceptor 1 [2]): 800 nM
O=c1ccn([C@@H]2O[C@H](COP(=O)(O)OP(=O)(O)OP(=O)(O)O)[C@@H](O)[C@H]2O)c(=O)[nH]1 [URIDINE TRIPHOSPHATE]		EC50 (P2Y purinoceptor 2; read-out: EC50): 130 nM
BP(=O)(OP(=O)(O)OC[C@H]1O[C@@H](n2cnc3c(N)ncnc32)[C@H](O)[C@@H]1O)OP(=O)(O)OC[C@H]1O[C@@H](n2cnc3c(N)ncnc32)[C@H](O)[C@@H]1O.CCCCN(CCCC)CCCC.CCCCN(CCCC)CCCC.CCCCN(CCCC)CCCC	900 nM	

Continued, in another order:

EC50 (P2Y purinoceptor 1 [1])	SMILES	also measured
63 nM	BP(=O)(OP(=O)(O)OP(=O)(O)OC[C@H]1O[C@@H](n2cnc3c(N)ncnc32)[C@H](O)[C@@H]1O)OP(=O)(O)OP(=O)(O)OC[C@H]1O[C@@H](n2cnc3c(N)ncnc32)[C@H](O)[C@@H]1O.CCCCN(CCCC)CCCC.CCCCN(CCCC)CCCC.CCCCN(CCCC)CCCC.CCCCN(CCCC)CCCC.CCCCN(CCCC)CCCC	
100 nM	CSc1nc(N)c2ncn([C@@H]3O[C@H](COP(=O)(O)OP(=O)(O)O)[C@@H](O)[C@H]3O)c2n1	

— ChEMBL document CHEMBL1138990, “Diadenosine and diuridine poly(borano)phosphate analogues: synthesis, chemical and enzymatic stability, and activity at P2Y1 and P2Y2 receptors” (J Med Chem, 2006)
